Entries after “also recorded” stand apart in the source; their conditions may differ.
Key:
[1] = system: HCoV-229E; test: microbe, parasite or virus in culture; type: cell-based
[2] = system: AMPK, mTOR, Akt; type: cell-based, human
[3] = system: proximal lung organoids; test: Organoid viability by LDH release; type: cell-based, human; details: days 3 and 4, cordycepin 30 µM
In short: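 Human proximal airway organoids derived from embryonic stem cells, expanded in matrigel in AES expansion medium, plated as one matrigel dome (~2000 organoids) per well. Test compounds (10 or 30 µM) or 0.5% DMSO were added on day 0, with three domes per condition. LDH release was read over 4 days; absorbance at 490 nm minus 680 nm background was converted to % cytotoxicity.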

[4] = system: HCoV-229E; type: cell-based
[5] = system: SARS-CoV-2 replicon; test: HeLa-integrated SARS-CoV-2 replicon activity, N-HiBiT luminescence; type: cell-based
In short: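 HeLa Flp-In T-REx replicon cells plated at 10% confluence, then induced 24 h later with 3 µg/mL doxycycline in regular FBS. After 16-24 h, a lytic detergent buffer with LgBiT and furimazine was added at a volume equal to the media to complement HiBiT-tagged nucleoprotein. Plates were shaken 10 min before reading luminescence. Replicon-free parental cells gave background; compound concentrations were compared with DMSO.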

[6] = system: SARS-CoV-2; type: cell-based
[7] = system: SARS-CoV-2 SB2 strain
[8] = system: AMPK, mTOR, Akt; type: cell-based, human; details: 30 µM, HeLa-replicon cells, doxycycline 24 hours
[9] = system: HCoV-229E; type: cell-based; remark: listed apart in the source
[10] = system: HCoV-229E; details: concentrations higher than 0.1 µM; cited from earlier work
[11] = system: HCoV-229E; type: cell-based; remark: listed apart in the source
[12] = system: SARS-CoV-2; details: cited from earlier work

## Nc1ncnc2c1ncn2[C@@H]1O[C@H](CO)C[C@H]1O [Cordycepin, cordycepin]
[1]; Human coronavirus 229E, Huh-7, read-out: IC50, 229E viral replication (Fig. 6B)
  IC50: 2.1 µM
[2]
  phosphorylation level of AMPK: increased
  protein level of AMPK: remained constant
  total levels of mTOR and Akt compared to DMSO: large decrease
[3]
  cytotoxicity (LDH assay): below 20%
[4]
  229E viral RNA release in media, time of incubation assay: dramatically reduced viral RNA release in media even up to 72 hpi
  229E viral RNA release, pre-treatment assay: reduced viral RNA release; also recorded: strong inhibition
  level of 229E viral RNA released, time of removal assay: reduced the level of viral RNA released even after being removed
[5]; 3 µg/mL doxycycline, 24 hours
  inhibition of replicon activity: did not show inhibition of replicon activity
[6]
  difference in SARS-CoV-2 viral RNA release compared to DMSO: 100 fold
[7]
  reduction of SARS-CoV-2 RNA release: 99%
[7]; SARS-CoV-2
  SI = CC50/IC50: more than 20
[8]
  AMPK, mTOR or Akt phosphorylation: No significant changes
  total Akt levels: did decrease
  total mTOR protein levels: not affected
[9]
  infectivity by TCID50, fold higher than that observed for BTZ-1 and ADEP-42: around 5 fold

## CN(C)C(=N)N=C(N)N [Metformin, metformin]
[1]
  229E replication, various concentrations: inhibited 229E replication in a dose-dependent manner

## CCC(CC)COC(=O)[C@H](C)N[P@](=O)(OC[C@H]1O[C@@](C#N)(c2ccc3c(N)ncnn23)[C@H](O)[C@@H]1O)Oc1ccccc1 [Remdesivir, remdesivir]
[4]
  229E viral RNA release, pre-treatment assay: little to no inhibition
[10]
  inhibition of 229E: ~100%
[5]; read-out: IC50, inhibition of replicon activity, 3 µg/mL doxycycline, 24 hours
  IC50: 0.4 µM

## Nc1ncnc2c1ncn2[C@@H]1O[C@H](COP(=O)(O)OP(=O)(O)OP(=O)(O)O)C[C@H]1O [cordycepin-TP]
[1]; 10 µM, same concentration as cordycepin, […]
  229E viral RNA release: only weakly inhibited viral RNA release
[11]
  229E S protein expression (IF): did not impact S protein expression

## COc1ccc2c(c1)[nH]c1c(C)nccc12 [harmine]
[12]
  IC50: 7.5 µM
